Assay results pooled from the literature.
FAAH: Fatty-acid amide hydrolase 1 (FAAH, Homo sapiens, UniProt O00519)
BDKRB1: B1 bradykinin receptor (BDKRB1, Homo sapiens, UniProt P46663)

With `COc1ccc(S(=O)(=O)N(CC(=O)NO)CC(C)C)cc1` the inhibition was 80% (Stromelysin-1 (MMP3, Homo sapiens, UniProt P08254); enzyme activity; inhibitor; 0.1 µM).
The inhibition of `CN(C(=O)Oc1nsnc1N1CCOCC1)C1CCCCCCC1` is reported as 18% (FAAH; enzyme activity; inhibitor; 10 µM; cell membranes).
With `C#Cc1n[nH]c2c(-c3cn([C@@H](C)c4ccccn4)c(=O)[nH]c3=O)cc(F)cc12` the inhibition was 6.2% (Receptor-type tyrosine-protein kinase FLT3 (FLT3, Homo sapiens, UniProt P36888); enzyme activity; inhibitor; 0.1 µM).
`c1ccc(C(NCCNC(c2ccccc2)c2ccccc2)c2ccccc2)cc1` has an inhibition of -4% (BDKRB1; cell-free assay; 10 µM).
For `COc1ccc(N(C)C(=O)Oc2nsnc2N2CCCCC2)cc1`, the inhibition was 17% (FAAH; enzyme activity; inhibitor; 10 µM; cell membranes).
`COCc1c(-c2cc3cc(C)cc(OC)c3s2)c2c(N)ncnn2c1CN1CCNC(=O)C1` has an inhibition of -15% (Prostaglandin G/H synthase 1 (PTGS1, Homo sapiens, UniProt P23219); enzyme activity; inhibitor; 10 µM).
The inhibition of `C[C@H](C(=O)N[C@H]1COc2ccccc2[C@@H]1S(C)(=O)=O)c1ccc(F)cc1` is reported as 7% (BDKRB1; cell-free assay; 10 µM).
`O=C(Nc1cccnn1)N1CCN([C@@H]2CCOc3cc(C(F)(F)F)ccc32)CC1` gave an inhibition of -15% (Gastrin/cholecystokinin type B receptor (CCKBR, Homo sapiens, UniProt P32239); cell-free assay; 20 µM).
